Here are results for four compounds from ChEMBL document CHEMBL1177700, “Discovery of bishomo(hetero)arylpiperazines as novel multifunctional ligands targeting dopamine D(3) and serotonin 5-HT(1A) and 5-HT(2A) receptors” (J Med Chem, 2010).

The Ki is the dissociation constant of the complex between target and ligand, obtained from inhibition or displacement. Low values mean a stronger hold on the target, high ones a looser hold on the target. In general, Cmax refers to the maximum level reached in the sampled fluid or tissue. What is called logP is a log measure of how a compound divides between an organic and an aqueous phase. For orientation: half-life means the time needed for the level to fall by half in the phase considered. In general, AUC(0-t) refers to the area under the concentration-time curve up to a stated or last time point. A higher AUC(0-t) goes with more exposure. The term logD denotes the decadic logarithm of the distribution of all forms, ionised or not, between an organic phase and buffer at a given pH. For orientation: Tmax means the time from dosing to the highest level.

Molecules are shown by their SMILES. Activity calls are given as the source filed them. Some results are limits rather than exact numbers.

Chain of 5-hydroxytryptamine receptor 2A (P14842 whole entry): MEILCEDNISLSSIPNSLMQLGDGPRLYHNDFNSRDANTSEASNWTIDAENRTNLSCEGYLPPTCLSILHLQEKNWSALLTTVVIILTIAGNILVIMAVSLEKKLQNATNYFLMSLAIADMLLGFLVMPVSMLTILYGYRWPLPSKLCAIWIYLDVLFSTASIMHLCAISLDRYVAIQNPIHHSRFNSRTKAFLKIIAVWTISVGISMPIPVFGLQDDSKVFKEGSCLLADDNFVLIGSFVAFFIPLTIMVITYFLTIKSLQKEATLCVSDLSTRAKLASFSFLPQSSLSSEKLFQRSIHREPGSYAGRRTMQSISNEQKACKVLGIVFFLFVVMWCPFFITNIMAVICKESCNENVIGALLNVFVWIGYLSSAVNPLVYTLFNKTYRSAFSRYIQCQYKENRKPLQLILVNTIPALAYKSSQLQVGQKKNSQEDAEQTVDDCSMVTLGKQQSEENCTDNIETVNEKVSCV
Chain of D(2) dopamine receptor (P61169 whole entry): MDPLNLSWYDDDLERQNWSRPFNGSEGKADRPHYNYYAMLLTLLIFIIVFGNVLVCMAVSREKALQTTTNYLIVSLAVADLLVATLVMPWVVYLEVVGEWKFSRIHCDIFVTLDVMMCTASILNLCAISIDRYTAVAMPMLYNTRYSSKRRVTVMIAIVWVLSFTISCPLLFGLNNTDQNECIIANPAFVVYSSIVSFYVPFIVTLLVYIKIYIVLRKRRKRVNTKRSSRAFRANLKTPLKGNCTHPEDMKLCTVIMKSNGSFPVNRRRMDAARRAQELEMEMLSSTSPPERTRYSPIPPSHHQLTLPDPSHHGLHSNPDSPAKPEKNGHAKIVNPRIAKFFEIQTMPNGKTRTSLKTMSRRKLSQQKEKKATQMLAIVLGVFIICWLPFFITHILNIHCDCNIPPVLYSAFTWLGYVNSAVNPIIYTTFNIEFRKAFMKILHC

One data set deals with Mus musculus. In words: Antipsychotic activity in NMRI mouse assessed as reduction in spontaneous exploratory locomotor activity at 30 mg/kg, ip administered 30 mins prior to testing measured for 60 mins. The class given is functional. The settings on record: route intraperitoneal.
For `Cc1cccc(N2CCN(CCCCCCN3CCN(c4ccccc4)CC3)CC2)c1`, the Activity stood at 30 mg/kg.

Take `Cc1cccc(N2CCN(CCCCCCN3CCN(c4ccccc4)CC3)CC2)n1`: the Activity stood at 30 mg/kg.

On to `c1ccc(N2CCN(CCCCCCN3CCN(c4ccccn4)CC3)CC2)nc1`, for which the Activity amounted to 30 mg/kg.

In a further data set the target is Voltage-gated inwardly rectifying potassium channel KCNH2 (Homo sapiens, UniProt Q12809). The data set is described as follows: Binding affinity to human ERG expressed in HEK293 cells.
Chain of Voltage-gated inwardly rectifying potassium channel KCNH2 (Q12809 whole entry): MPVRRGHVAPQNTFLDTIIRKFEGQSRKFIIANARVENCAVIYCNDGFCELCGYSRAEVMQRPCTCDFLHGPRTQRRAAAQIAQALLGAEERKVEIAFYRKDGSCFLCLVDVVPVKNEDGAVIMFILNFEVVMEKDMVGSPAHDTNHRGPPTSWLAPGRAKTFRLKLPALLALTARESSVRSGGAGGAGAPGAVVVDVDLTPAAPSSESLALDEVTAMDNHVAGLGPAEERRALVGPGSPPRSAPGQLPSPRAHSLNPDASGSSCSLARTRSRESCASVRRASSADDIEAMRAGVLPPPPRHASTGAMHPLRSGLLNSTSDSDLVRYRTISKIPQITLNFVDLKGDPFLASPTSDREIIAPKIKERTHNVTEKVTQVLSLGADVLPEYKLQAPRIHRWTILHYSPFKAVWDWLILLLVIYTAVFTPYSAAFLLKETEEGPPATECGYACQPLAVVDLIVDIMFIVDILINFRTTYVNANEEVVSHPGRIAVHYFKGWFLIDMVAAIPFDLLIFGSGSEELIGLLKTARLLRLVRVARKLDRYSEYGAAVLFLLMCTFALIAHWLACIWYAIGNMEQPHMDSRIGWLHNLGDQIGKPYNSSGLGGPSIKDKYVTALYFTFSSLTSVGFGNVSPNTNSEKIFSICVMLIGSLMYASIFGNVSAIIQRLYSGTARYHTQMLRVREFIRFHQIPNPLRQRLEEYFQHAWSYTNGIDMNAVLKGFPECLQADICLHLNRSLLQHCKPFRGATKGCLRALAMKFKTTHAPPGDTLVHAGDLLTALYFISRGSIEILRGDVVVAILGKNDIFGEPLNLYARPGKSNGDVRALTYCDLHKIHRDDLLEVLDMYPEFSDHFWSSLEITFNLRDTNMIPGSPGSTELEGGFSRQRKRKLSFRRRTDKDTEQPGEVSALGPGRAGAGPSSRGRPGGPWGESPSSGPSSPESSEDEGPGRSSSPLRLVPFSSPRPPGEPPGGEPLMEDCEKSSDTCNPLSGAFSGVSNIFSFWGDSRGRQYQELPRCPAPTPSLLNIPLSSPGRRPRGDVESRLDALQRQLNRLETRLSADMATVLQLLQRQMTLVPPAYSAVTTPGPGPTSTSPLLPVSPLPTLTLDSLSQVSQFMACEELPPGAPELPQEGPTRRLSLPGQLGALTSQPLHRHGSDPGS
Details: not given
The class given is cell-based.
For `Clc1cccc(N2CCN(CCCCCCN3CCN(c4cccc(Cl)c4)CC3)CC2)c1`, the Ki is 300 nM.

For `Cc1cccc(N2CCN(CCCCCCN3CCN(c4ccccc4)CC3)CC2)c1`, the affinity corresponds to a Ki of 3800 nM.

Regarding `c1ccc(N2CCN(CCCCCCN3CCN(c4ccccn4)CC3)CC2)nc1`, the Ki is greater than 10000 nM.

Target in another data set: not listed separately
The data set is described as follows: Displacement of [3H]mesulergine from 5HT2C receptor in CRL:(HA) BR albino guinea pig cortex by scintillation spectrometry. More on the design: species or system Cavia porcellus.
Details: not given
Put shortly:
(§1)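 Radioligand displacement binding gave Ki (nM). Each value is the mean of three determinations, with SD within 10% of the mean.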
On the technique in general: In a radioligand displacement assay an active substance lowers the binding of a labelled ligand.
The compound `Clc1cccc(N2CCN(CCCCCCN3CCN(c4cccc(Cl)c4)CC3)CC2)c1` showed a Ki of 504 nM.

As to `Cc1cccc(N2CCN(CCCCCCN3CCN(c4ccccc4)CC3)CC2)c1`, the affinity corresponds to a Ki of 182 nM.

In turn, `Cc1cccc(N2CCN(CCCCCCN3CCN(c4ccccc4)CC3)CC2)n1` displayed a Ki of 309 nM.

The compound `c1ccc(N2CCN(CCCCCCN3CCN(c4ccccn4)CC3)CC2)nc1` came in with a Ki greater than 1000 nM.

Tested on in another data set: not listed separately
In words: Cmax in NMRI mouse at 3 mg/kg, ip. The class given is ADME, organism-based. The settings on record: in vivo. Set-up: dose 3 mg/kg, route intraperitoneal. In short, it runs like this: (§2)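 Mice received a single 3 mg/kg ip dose, and plasma concentrations were measured over time. […] Cmax, Tmax and T1/2 were taken from the plasma level profiles.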
`Cc1cccc(N2CCN(CCCCCCN3CCN(c4ccccc4)CC3)CC2)c1`: the highest level (Cmax) was 41 ng/mL.

In turn, `Cc1cccc(N2CCN(CCCCCCN3CCN(c4ccccc4)CC3)CC2)n1` registered a Cmax of 121 ng/mL.

`c1ccc(N2CCN(CCCCCCN3CCN(c4ccccn4)CC3)CC2)nc1`: the Cmax is 26 ng/mL.

Tested on in a further data set: not listed separately
The data set is described as follows: Partition coefficient, log P of the compound. The class given is physicochemical. The settings on record: octanol/water.
As for `Clc1cccc(N2CCN(CCCCCCN3CCN(c4cccc(Cl)c4)CC3)CC2)c1`, the logP stood at 5.35.

`Cc1cccc(N2CCN(CCCCCCN3CCN(c4ccccc4)CC3)CC2)c1` had a logP of 4.45.

Take `Cc1cccc(N2CCN(CCCCCCN3CCN(c4ccccc4)CC3)CC2)n1`: the logP amounted to 3.99.

As for `c1ccc(N2CCN(CCCCCCN3CCN(c4ccccn4)CC3)CC2)nc1`, the logP was 3.39.

A further data set deals with Mus musculus. The data set is described as follows: Antipsychotic activity in NMRI mouse assessed as reduction in MK-801-induced locomotor activity at 10 mg/kg, ip administered 30 mins prior to testing measured for 60 mins. The data set is classed as functional. The settings on record: route intraperitoneal.
As to `Cc1cccc(N2CCN(CCCCCCN3CCN(c4ccccc4)CC3)CC2)n1`, the Activity worked out at 10 mg/kg.

A further data set has as its target T1, 5-hydroxytryptamine receptor 1A (Rattus norvegicus, UniProt P19327).
T1 sequence (P19327 whole entry): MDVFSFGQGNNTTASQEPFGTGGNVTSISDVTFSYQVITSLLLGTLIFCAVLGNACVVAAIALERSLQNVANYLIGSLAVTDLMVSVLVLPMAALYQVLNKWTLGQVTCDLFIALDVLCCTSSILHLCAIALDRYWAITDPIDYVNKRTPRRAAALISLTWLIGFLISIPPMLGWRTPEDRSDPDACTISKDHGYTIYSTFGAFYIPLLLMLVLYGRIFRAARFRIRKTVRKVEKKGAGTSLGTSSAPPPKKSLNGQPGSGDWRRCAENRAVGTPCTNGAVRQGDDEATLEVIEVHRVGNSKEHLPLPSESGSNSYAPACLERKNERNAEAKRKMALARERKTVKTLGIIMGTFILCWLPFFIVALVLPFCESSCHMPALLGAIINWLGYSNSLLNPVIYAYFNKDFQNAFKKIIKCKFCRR
In words: Displacement of [3H]8OH-DPAT from 5HT1A receptor in rat CRL:CD(SD)BR-COBS hippocampus by scintillation spectrometry. The class given is tissue-based.
Details: not given
Put shortly:
as §1
The compound `Clc1cccc(N2CCN(CCCCCCN3CCN(c4cccc(Cl)c4)CC3)CC2)c1` yielded a Ki of 16 nM.

Consider `Cc1cccc(N2CCN(CCCCCCN3CCN(c4ccccc4)CC3)CC2)c1`, for which the Ki is 19 nM.

As for `Cc1cccc(N2CCN(CCCCCCN3CCN(c4ccccc4)CC3)CC2)n1`, the affinity, expressed as Ki, was 8 nM.

In the case of `c1ccc(N2CCN(CCCCCCN3CCN(c4ccccn4)CC3)CC2)nc1`, the inhibition constant Ki turned out to be 16 nM.

A further data set deals with D(1A) dopamine receptor (Rattus norvegicus, UniProt P18901). The data set is described as follows: Displacement of [3H]SCH23390 from dopamine D1 receptor in CRL:CD(SD)BR-COBS rat striatum by scintillation spectrometry.
Chain of D(1A) dopamine receptor (P18901 whole entry): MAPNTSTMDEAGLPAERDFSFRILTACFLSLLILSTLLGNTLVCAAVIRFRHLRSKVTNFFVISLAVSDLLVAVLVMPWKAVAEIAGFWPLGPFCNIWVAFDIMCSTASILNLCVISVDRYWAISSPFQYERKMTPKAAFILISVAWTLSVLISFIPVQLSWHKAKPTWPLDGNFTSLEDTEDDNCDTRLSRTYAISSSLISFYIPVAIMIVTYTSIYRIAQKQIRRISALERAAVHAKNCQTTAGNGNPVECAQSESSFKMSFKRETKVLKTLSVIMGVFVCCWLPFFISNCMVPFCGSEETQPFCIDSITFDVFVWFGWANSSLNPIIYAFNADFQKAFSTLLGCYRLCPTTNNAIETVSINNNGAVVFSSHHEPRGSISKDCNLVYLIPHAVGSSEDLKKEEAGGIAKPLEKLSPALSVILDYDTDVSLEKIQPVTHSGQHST
Details: not given
In the case of `Clc1cccc(N2CCN(CCCCCCN3CCN(c4cccc(Cl)c4)CC3)CC2)c1`, the Ki was greater than 1000 nM.

In the case of `Cc1cccc(N2CCN(CCCCCCN3CCN(c4ccccc4)CC3)CC2)c1`, the Ki is greater than 1000 nM.

`Cc1cccc(N2CCN(CCCCCCN3CCN(c4ccccc4)CC3)CC2)n1` came in with a Ki greater than 1000 nM.

On to `c1ccc(N2CCN(CCCCCCN3CCN(c4ccccn4)CC3)CC2)nc1`, for which the Ki is greater than 1000 nM.

A further data set has as its target 5-hydroxytryptamine receptor 2A (Rattus norvegicus, UniProt P14842). In words: Displacement of [3H]ketanserin from 5HT2A receptor in CRL:CD(SD)BR-COBS rat cortex by scintillation spectrometry.
Details: not given
With `Clc1cccc(N2CCN(CCCCCCN3CCN(c4cccc(Cl)c4)CC3)CC2)c1`, the affinity, expressed as Ki, was 98 nM.

In the case of `Cc1cccc(N2CCN(CCCCCCN3CCN(c4ccccc4)CC3)CC2)c1`, the Ki stood at 10 nM.

Take `Cc1cccc(N2CCN(CCCCCCN3CCN(c4ccccc4)CC3)CC2)n1`: the Ki was 25 nM.

The compound `c1ccc(N2CCN(CCCCCCN3CCN(c4ccccn4)CC3)CC2)nc1` gave a Ki of 45 nM.

For a further data set, the system named is Mus musculus. The data set is described as follows: Antipsychotic activity in NMRI mouse assessed as inhibition of PCP-induced locomotor activity at 3 mg/kg, ip administered 30 mins prior to testing measured for 60 mins. The class given is functional, organism-based. More on the design: dose 3 mg/kg.
Details: not given
Regarding `Cc1cccc(N2CCN(CCCCCCN3CCN(c4ccccc4)CC3)CC2)c1`, the outcome was Active.

With `Cc1cccc(N2CCN(CCCCCCN3CCN(c4ccccc4)CC3)CC2)n1`, the outcome was Active.

With `c1ccc(N2CCN(CCCCCCN3CCN(c4ccccn4)CC3)CC2)nc1`, the outcome was Active.

A further data set concerns the target D(2) dopamine receptor (Rattus norvegicus, UniProt P61169). The data set is described as follows: Displacement of [3H]spiperone from dopamine D2 receptor in CRL:CD(SD)BR-COBS rat striatum by scintillation spectrometry.
Details: not given
In turn, `Clc1cccc(N2CCN(CCCCCCN3CCN(c4cccc(Cl)c4)CC3)CC2)c1` displayed a Ki of 11 nM.

The compound `Cc1cccc(N2CCN(CCCCCCN3CCN(c4ccccc4)CC3)CC2)c1` returned a Ki of 20 nM.

For the compound `Cc1cccc(N2CCN(CCCCCCN3CCN(c4ccccc4)CC3)CC2)n1`, the Ki was 24 nM.

With `c1ccc(N2CCN(CCCCCCN3CCN(c4ccccn4)CC3)CC2)nc1`, the affinity, expressed as Ki, was 159 nM.

Tested on in another data set: not listed separately
The data set is described as follows: Half life in NMRI mouse at 3 mg/kg, ip. Set-up: dose 3 mg/kg, route intraperitoneal. Particulars: in vivo. The data set is classed as ADME, organism-based. In short, it runs like this: as §2
The compound `Cc1cccc(N2CCN(CCCCCCN3CCN(c4ccccc4)CC3)CC2)n1` gave a half-life of 150 min.

Tested on in the next data set: not listed separately
The data set is described as follows: AUC (0 to 6 hrs) in NMRI mouse at 3 mg/kg, ip. The data set is classed as ADME, organism-based. Set-up: time < 6 hr, dose 3 mg/kg, route intraperitoneal. Particulars: plasma. In short, it runs like this:
as §2
`Cc1cccc(N2CCN(CCCCCCN3CCN(c4ccccc4)CC3)CC2)c1`: the AUC(0-t) at 6 h was 147 ng·h/mL.

`Cc1cccc(N2CCN(CCCCCCN3CCN(c4ccccc4)CC3)CC2)n1` showed an AUC(0-t) at 6 h of 362 ng·h/mL.

For `c1ccc(N2CCN(CCCCCCN3CCN(c4ccccn4)CC3)CC2)nc1`, the AUC(0-t) at 6 h came out at 84 ng·h/mL.

For another data set, the system named is Mus musculus. In words: Antipsychotic activity in NMRI mouse assessed as reduction of PCP-induced locomotor activity at 10 mg/kg, ip administered 30 mins prior to testing measured for 60 mins.
Details: not given
Set-up: dose 10 mg/kg. The data set is classed as functional, organism-based.
As for `Cc1cccc(N2CCN(CCCCCCN3CCN(c4ccccc4)CC3)CC2)c1`, the result was Active.

Take `Cc1cccc(N2CCN(CCCCCCN3CCN(c4ccccc4)CC3)CC2)n1`: the outcome was Active.

As to `c1ccc(N2CCN(CCCCCCN3CCN(c4ccccn4)CC3)CC2)nc1`, the outcome was Active.

Tested on in another data set: not listed separately
The data set is described as follows: Lipophilicity, log D at pH 7.4. The class given is physicochemical. Particulars: buffer.
The compound `Clc1cccc(N2CCN(CCCCCCN3CCN(c4cccc(Cl)c4)CC3)CC2)c1` displayed a log distribution coefficient (logD) of 4.58.

`Cc1cccc(N2CCN(CCCCCCN3CCN(c4ccccc4)CC3)CC2)c1` showed a logD of 3.53.

`Cc1cccc(N2CCN(CCCCCCN3CCN(c4ccccc4)CC3)CC2)n1` came in with a logD of 1.89.

The compound `c1ccc(N2CCN(CCCCCCN3CCN(c4ccccn4)CC3)CC2)nc1` came in with a logD of 1.33.

Tested on in a further data set: not listed separately
In words: Tmax in NMRI mouse at 3 mg/kg, ip. More on the design: dose 3 mg/kg, route intraperitoneal. Particulars: in vivo. The class given is ADME, organism-based. Put shortly: as §2
As for `Cc1cccc(N2CCN(CCCCCCN3CCN(c4ccccc4)CC3)CC2)c1`, the Tmax was 30 min.

As for `Cc1cccc(N2CCN(CCCCCCN3CCN(c4ccccc4)CC3)CC2)n1`, the Tmax is 18 min.

`c1ccc(N2CCN(CCCCCCN3CCN(c4ccccn4)CC3)CC2)nc1`: the Tmax amounted to 60 min.
